According to ChEMBL document CHEMBL1681775, “Design of a novel pyrrolidine scaffold utilized in the discovery of potent and selective human β3 adrenergic receptor agonists” (Bioorg Med Chem Lett, 2011):
Values after ≈ are worked out from the molar mass of the structure shown. Each block holds one molecule with its values, some of them ahead of it.

Assays:
[1] = biological target: Cytochrome P450 2D6 (Homo sapiens, UniProt P10635); assay: Inhibition of CYP2D6; type: ADME
[2] = biological target: T1, Beta-3 adrenergic receptor (Homo sapiens, UniProt P13945); assay: Agonist activity at human beta3 adrenergic receptor; type: functional
Target sequence in this assay (P13945 whole entry): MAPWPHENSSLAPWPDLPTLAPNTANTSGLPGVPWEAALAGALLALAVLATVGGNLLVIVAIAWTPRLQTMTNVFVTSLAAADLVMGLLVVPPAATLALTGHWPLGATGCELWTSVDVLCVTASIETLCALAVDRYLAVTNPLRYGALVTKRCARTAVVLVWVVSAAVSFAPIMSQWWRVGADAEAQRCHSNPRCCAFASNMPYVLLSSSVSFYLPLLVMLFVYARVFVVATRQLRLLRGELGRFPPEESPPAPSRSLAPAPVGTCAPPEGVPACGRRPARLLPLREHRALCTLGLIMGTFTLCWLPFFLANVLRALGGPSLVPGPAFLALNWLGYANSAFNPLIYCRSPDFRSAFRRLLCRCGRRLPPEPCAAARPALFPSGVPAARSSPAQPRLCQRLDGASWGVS

[3] = biological target: T2, Beta-1 adrenergic receptor (Homo sapiens, UniProt P08588); assay: Agonist activity at human beta1 adrenergic receptor; type: functional
T2 sequence (P08588 whole entry): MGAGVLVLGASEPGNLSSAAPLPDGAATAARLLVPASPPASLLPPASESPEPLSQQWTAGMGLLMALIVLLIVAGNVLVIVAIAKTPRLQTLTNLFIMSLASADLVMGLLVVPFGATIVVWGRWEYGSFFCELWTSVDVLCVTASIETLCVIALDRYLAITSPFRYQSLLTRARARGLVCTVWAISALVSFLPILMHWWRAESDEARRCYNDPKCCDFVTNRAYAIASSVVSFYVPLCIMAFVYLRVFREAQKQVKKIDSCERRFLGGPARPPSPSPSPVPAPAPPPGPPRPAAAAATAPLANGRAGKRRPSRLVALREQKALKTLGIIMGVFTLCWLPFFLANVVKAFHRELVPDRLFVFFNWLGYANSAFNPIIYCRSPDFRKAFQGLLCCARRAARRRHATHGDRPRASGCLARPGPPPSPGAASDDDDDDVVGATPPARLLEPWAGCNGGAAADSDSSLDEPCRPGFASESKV

[4] = biological target: T1, Beta-3 adrenergic receptor; assay: Agonist activity at human beta3 adrenergic receptor relative to control; type: functional
Target sequence in this assay (P13945 whole entry, looked up): as the sequence (P13945 whole entry) above

[5] = biological target: T3, Beta-2 adrenergic receptor (Homo sapiens, UniProt P07550); assay: Agonist activity at human beta2 adrenergic receptor; type: functional
T3 sequence (P07550 whole entry): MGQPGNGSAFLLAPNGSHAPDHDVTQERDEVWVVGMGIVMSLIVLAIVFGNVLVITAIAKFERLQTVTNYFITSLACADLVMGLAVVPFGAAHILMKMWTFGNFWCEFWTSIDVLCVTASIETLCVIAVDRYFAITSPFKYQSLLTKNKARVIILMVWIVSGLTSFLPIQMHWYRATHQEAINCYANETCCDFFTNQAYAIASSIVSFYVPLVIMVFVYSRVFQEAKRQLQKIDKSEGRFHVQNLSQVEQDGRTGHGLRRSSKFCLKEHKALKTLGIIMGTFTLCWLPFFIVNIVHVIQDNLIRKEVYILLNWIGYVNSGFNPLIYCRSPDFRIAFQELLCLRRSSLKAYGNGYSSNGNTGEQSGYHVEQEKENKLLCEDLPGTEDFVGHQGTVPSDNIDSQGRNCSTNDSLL

[6] = biological target: Cytochrome P450 3A4 (Homo sapiens, UniProt P08684); assay: Inhibition of CYP3A4; type: ADME
Cytochrome P450 3A4, sequence (P08684 whole entry): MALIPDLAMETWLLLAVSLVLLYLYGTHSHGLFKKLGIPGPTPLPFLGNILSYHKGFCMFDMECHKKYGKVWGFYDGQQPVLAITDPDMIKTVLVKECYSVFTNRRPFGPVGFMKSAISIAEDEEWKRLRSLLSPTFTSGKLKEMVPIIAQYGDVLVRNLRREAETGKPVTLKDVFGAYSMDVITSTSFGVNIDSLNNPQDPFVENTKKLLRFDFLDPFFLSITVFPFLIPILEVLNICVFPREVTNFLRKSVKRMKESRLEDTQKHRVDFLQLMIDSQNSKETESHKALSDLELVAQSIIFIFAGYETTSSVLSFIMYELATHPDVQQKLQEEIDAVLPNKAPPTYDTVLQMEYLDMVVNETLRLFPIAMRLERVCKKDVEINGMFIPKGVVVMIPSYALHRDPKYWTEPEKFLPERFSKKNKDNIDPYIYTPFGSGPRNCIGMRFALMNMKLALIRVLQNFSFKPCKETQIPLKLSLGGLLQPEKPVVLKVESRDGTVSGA

[7] = Mutagenic activity in Salmonella Typhimurium assessed as 2 fold increase of revertants at 30 to 600 ug/plate by AMES test relative to control in absence of S9 fraction; type: toxicity; details: salmonella enterica subsp. enterica serovar typhimurium, in the assay text read “30 to 6000 ug/plate” for “30 to 600 ug/plate”
Method in brief: (§1)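 Ames microbial mutagenesis assay in bacterial strains, run with and without S-9 metabolic activation. A positive response was defined as a 2-fold or greater increase in revertants over the control.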

[8] = Mutagenic activity in Salmonella Typhimurium assessed as 2 fold increase of revertants at 30 to 600 ug/plate by AMES test relative to control in presence of S9 fraction; type: toxicity; details: salmonella enterica subsp. enterica serovar typhimurium, in the assay text read “30 to 6000 ug/plate” for “30 to 600 ug/plate”; method in brief: as §1
[9] = Half life in iv dosed rat; type: ADME, organism-based; details: in vivo
[10] = Volume of distribution in rat; type: ADME, organism-based; details: in vivo
[11] = tested on: Canis familiaris; assay: (§2) Half life in iv dosed dog; type: ADME, organism-based, Canis lupus familiaris; details: in vivo
[12] = Volume of distribution in dog; type: ADME, organism-based, Canis lupus familiaris; details: in vivo
[13] = organism: Homo sapiens; assay: Selectivity ratio of human beta3 adrenergic receptor to human beta2 adrenergic receptor
[14] = organism: Homo sapiens; assay: Selectivity ratio of human beta3 adrenergic receptor to human beta1 adrenergic receptor
[15] = Volume of distribution in rhesus monkey; type: ADME, organism-based, Macaca mulatta; details: in vivo
[16] = biological target: T4, Cytochrome P450 2C8 (Homo sapiens, UniProt P10632); assay: Inhibition of CYP2C8; type: ADME
T4 sequence (P10632 whole entry): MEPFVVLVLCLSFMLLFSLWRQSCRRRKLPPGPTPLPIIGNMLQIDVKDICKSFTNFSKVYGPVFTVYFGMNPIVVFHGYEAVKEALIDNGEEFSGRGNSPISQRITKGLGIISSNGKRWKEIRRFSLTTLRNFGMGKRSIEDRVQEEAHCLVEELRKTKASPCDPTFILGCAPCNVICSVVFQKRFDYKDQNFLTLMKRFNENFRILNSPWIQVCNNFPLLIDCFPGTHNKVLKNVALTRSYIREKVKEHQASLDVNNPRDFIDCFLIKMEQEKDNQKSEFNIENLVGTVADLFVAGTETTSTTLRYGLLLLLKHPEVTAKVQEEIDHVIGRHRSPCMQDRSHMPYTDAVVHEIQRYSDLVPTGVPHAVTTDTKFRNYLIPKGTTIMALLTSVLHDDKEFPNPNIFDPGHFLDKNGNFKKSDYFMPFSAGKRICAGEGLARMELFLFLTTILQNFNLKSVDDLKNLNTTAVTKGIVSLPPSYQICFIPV

[17] = biological target: Nav1.5 (Homo sapiens, UniProt Q14524); assay: Inhibition of human Nav1.5 at 30 uM
Nav1.5, sequence (Q14524 whole entry): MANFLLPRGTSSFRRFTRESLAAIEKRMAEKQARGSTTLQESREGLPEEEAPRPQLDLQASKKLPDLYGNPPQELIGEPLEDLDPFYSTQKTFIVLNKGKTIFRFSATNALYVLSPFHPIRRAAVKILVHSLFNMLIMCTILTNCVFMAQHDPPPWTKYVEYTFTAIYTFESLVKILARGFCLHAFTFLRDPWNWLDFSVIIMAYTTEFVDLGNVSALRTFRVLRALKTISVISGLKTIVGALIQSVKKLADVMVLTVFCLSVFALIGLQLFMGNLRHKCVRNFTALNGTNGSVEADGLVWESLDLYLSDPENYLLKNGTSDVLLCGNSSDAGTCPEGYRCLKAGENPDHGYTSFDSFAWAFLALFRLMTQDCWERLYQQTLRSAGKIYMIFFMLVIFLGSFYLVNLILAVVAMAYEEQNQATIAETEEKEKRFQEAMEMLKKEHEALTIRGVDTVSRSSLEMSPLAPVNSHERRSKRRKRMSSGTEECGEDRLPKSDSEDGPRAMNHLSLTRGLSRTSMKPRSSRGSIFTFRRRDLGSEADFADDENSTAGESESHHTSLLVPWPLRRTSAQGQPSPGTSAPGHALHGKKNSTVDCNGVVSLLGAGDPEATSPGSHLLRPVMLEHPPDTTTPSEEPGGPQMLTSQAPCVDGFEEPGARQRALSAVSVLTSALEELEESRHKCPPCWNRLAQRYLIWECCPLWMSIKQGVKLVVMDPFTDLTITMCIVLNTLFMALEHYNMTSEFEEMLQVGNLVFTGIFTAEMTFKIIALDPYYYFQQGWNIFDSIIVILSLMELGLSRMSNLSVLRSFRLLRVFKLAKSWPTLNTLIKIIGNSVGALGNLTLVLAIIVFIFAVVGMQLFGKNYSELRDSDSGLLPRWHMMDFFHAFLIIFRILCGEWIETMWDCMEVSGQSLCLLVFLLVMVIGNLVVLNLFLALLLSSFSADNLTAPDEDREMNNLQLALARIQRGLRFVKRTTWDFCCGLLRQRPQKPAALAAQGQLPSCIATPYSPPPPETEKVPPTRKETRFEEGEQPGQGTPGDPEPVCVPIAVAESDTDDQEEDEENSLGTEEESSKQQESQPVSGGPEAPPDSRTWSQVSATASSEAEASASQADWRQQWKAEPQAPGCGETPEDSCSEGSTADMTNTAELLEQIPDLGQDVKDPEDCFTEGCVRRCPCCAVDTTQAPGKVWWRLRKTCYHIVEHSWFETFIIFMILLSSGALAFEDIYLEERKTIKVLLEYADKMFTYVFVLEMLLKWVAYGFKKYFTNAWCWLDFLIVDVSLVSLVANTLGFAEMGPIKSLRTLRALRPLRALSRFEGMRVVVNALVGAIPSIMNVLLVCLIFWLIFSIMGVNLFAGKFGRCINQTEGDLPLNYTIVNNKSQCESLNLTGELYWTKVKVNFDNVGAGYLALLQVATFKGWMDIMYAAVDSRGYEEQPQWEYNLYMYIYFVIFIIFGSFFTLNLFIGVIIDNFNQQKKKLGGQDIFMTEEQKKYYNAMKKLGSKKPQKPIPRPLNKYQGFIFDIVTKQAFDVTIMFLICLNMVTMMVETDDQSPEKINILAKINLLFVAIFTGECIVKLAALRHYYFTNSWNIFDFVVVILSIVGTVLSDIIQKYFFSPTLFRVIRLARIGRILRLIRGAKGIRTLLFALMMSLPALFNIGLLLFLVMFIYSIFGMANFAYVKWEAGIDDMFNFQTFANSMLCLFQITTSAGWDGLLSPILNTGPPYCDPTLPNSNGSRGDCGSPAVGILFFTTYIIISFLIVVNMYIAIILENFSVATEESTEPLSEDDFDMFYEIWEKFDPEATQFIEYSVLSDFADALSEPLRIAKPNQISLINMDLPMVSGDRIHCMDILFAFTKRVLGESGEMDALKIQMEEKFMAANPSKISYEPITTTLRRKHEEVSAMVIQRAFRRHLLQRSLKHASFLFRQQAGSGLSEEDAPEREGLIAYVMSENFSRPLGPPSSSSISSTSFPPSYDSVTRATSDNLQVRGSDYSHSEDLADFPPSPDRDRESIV

[18] = Plasma clearance in iv dosed rhesus monkey; type: ADME, organism-based, Macaca mulatta
[19] = Mutagenic activity in Salmonella Typhimurium by AMES test in presence of S9 fraction; type: toxicity; details: salmonella enterica subsp. enterica serovar typhimurium, in the assay text read “5-fluorouracil forward mutation assay” for “AMES test”
[20] = biological target: Voltage-gated inwardly rectifying potassium channel KCNH2 (Homo sapiens, UniProt Q12809); assay: Inhibition of human ERG
[21] = Metabolic stability in human liver microsomes assessed as compound remaining after 45 mins; type: ADME, Microsome; details: read-out: Stability
[22] = Half life in iv dosed rhesus monkey; type: ADME, organism-based, Macaca mulatta; details: in vivo
[23] = Metabolic stability in rhesus monkey liver microsomes assessed as compound remaining after 45 mins; type: ADME, Macaca mulatta, Microsome; details: read-out: Stability
[24] = Metabolic stability in rat liver microsomes assessed as compound remaining after 45 mins; type: ADME, Microsome; details: read-out: Stability
[25] = Plasma clearance in iv dosed dog; type: ADME, organism-based, Canis lupus familiaris
[26] = biological target: T3, Beta-2 adrenergic receptor; assay: Binding affinity to human beta2 adrenergic receptor
[27] = Solubility of the compound at pH < 5.2; type: physicochemical
[28] = biological target: Cytochrome P450 2C9 (Homo sapiens, UniProt P11712); assay: Inhibition of CYP2C9; type: ADME
Cytochrome P450 2C9, sequence (P11712 whole entry): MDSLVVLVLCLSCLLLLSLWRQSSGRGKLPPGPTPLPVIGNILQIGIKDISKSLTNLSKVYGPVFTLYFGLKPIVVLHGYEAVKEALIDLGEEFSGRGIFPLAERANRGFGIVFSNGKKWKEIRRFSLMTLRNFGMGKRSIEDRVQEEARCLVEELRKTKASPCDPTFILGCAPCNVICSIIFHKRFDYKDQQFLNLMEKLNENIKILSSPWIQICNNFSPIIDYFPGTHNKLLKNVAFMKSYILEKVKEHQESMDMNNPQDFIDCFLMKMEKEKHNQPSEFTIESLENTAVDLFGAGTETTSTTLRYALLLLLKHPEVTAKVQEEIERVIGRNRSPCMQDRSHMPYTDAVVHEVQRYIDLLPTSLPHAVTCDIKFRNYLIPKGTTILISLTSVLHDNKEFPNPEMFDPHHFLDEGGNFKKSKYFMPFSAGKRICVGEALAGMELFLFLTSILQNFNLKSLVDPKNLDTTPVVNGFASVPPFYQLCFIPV

[29] = as §2; type: ADME, organism-based, Canis lupus familiaris; details: in vivo
[30] = Oral bioavailability in dog; type: ADME, organism-based, Canis lupus familiaris; details: in vivo
[31] = biological target: T2, Beta-1 adrenergic receptor; assay: Binding affinity to human beta1 adrenergic receptor
[32] = Oral bioavailability in rhesus monkey; type: ADME, organism-based, Macaca mulatta; details: in vivo
[33] = Oral bioavailability rat; type: ADME, organism-based; details: in vivo
[34] = Solubility of the compound at pH 7.4; type: physicochemical; details: buffer
[35] = Metabolic stability in dog liver microsomes assessed as compound remaining after 45 mins; type: ADME, Canis lupus familiaris, Microsome; details: read-out: Stability

Cytochrome P450 2D6, sequence (P10635 whole entry): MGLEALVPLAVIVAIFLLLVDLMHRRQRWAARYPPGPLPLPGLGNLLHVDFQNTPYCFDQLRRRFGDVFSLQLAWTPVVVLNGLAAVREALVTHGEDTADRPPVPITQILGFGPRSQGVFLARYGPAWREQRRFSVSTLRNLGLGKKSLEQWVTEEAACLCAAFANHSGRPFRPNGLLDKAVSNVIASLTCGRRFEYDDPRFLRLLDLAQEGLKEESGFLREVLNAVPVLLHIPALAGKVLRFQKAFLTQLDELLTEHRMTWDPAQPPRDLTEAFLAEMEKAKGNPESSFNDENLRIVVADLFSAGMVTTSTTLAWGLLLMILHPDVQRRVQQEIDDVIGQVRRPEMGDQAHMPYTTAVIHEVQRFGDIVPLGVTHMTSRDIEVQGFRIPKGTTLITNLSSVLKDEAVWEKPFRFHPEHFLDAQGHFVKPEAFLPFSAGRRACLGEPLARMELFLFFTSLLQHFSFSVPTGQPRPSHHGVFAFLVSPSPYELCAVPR

INH [1]: > 50 µM
EC50 ([2]; read-out: EC50): 0.083 µM
IC50 [3]: 0.242 µM
Activity [4]: 76%
IC50 [5]: 0.297 µM
INH [6]: > 50 µM
Compound: O=S(=O)(Nc1ccc(C[C@H]2CC[C@H]([C@H](O)c3ccccc3)N2)cc1)c1ccc(-c2nc(-c3ccc(C(F)(F)F)cc3)cs2)cc1

EC50 ([2]; read-out: EC50): 2.03 µM
IC50 [3]: 1.78 µM
Activity [4]: 89%
IC50 [5]: 3.53 µM
Compound: O=S(=O)(Nc1ccc(CC2CC[C@@H]([C@@H](O)c3ccccc3)N2)cc1)c1ccc(-c2nc(-c3ccc(C(F)(F)F)cc3)cs2)cc1 (mixture of isomers)

EC50 ([2]; read-out: EC50): 0.081 µM
IC50 [3]: 2.15 µM
Activity [4]: 104%
IC50 [5]: 3.53 µM
Compound: O=S(=O)(Nc1ccc(CC2CC[C@@H]([C@H](O)c3ccccc3)N2)cc1)c1ccc(-c2nc(-c3ccc(C(F)(F)F)cc3)cs2)cc1 (mixture of isomers)

EC50 ([2]; read-out: EC50): 0.015 µM
IC50 [3]: 2.93 µM
Activity [4]: 101%
IC50 [5]: 2.18 µM
Compound: O=S(=O)(Nc1ccc(CC2CC[C@H]([C@H](O)c3ccccc3)N2)cc1)c1ccc(-c2nc(-c3ccc(C(F)(F)F)cc3)cs2)cc1 (mixture of isomers)

EC50 ([2]; read-out: EC50): 1.31 µM
IC50 [3]: 1.52 µM
Activity [4]: 104%
IC50 [5]: 2.79 µM
Compound: O=S(=O)(Nc1ccc(CC2CC[C@H]([C@@H](O)c3ccccc3)N2)cc1)c1ccc(-c2nc(-c3ccc(C(F)(F)F)cc3)cs2)cc1 (mixture of isomers)

Compound: Nc1ccc(C[C@@H]2CC[C@H]([C@H](O)c3ccccc3)N2)cc1
Activity [7]: Non-toxic
Activity [8]: Non-toxic

EC50 [2]: Not Active
Compound: CC(Cc1ccc(NS(=O)(=O)c2ccc(-c3nc(-c4ccc(C(F)(F)F)cc4)cs3)cc2)cc1)NC(C)[C@H](O)c1ccccc1 (mixture of isomers)

INH [1]: > 50 µM
EC50 ([2]; read-out: EC50): 0.0041 µM
IC50 [3]: 2.19 µM
Activity [4]: 95%
IC50 [5]: 2.51 µM
INH [6]: > 50 µM
Compound: O=S(=O)(Nc1ccc(C[C@@H]2CC[C@H]([C@H](O)c3ccccc3)N2)cc1)c1ccc(-c2nc(-c3ccc(C(F)(F)F)cc3)cs2)cc1

EC50 ([2]; read-out: EC50): 0.011 µM
IC50 [3]: 1.04 µM
Activity [4]: 95%
IC50 [5]: 0.78 µM
Compound: O=S(=O)(Nc1ccc(CCNC[C@H](O)c2ccccc2)cc1)c1ccc(-c2nc(-c3ccc(C(F)(F)F)cc3)cs2)cc1

half-life [9]: 8.1 h
Vd [10]: 23 L/kg
t1/2 [11]: 14 h
Vd [12]: 12 L/kg
Selectivity ratio [13]: 1000
Selectivity ratio [14]: 1000
Vd [15]: 6.2 L/kg
Compound: O=S(=O)(Nc1ccc(CCNC[C@H](O)c2cccnc2)cc1)c1ccc(-c2nc(-c3ccc(C(F)(F)F)cc3)cs2)cc1

INH [16]: > 100 µM
clearance [18]: 43.4 mL/min/kg
half-life [9]: 7.7 h
INH [1]: 2.2 µM
remaining at 0.75 h [21]: 40%
half-life [22]: 9.9 h
remaining at 0.75 h [23]: 77%
EC50 ([2]; read-out: EC50): 0.00098 µM
remaining at 0.75 h [24]: 13%
Vd [10]: 5.8 L/kg
clearance [25]: 23 mL/min/kg
IC50 [26]: > 20 µM
solubility [27]: > 1800 µg/mL
IC50 [3]: > 20 µM
INH [28]: > 100 µM
Activity [4]: 99%
half-life [29]: 8.3 h
bioavailability [30]: 18%
IC50 [5]: > 20 µM
IC50 [31]: > 20 µM
Vd [12]: 14 L/kg
INH [6]: > 100 µM
bioavailability [32]: 14%
bioavailability [33]: 12%
solubility [34]: 1300 µg/mL (≈ 3.08 mM)
remaining at 0.75 h [35]: 23%
Vd [15]: 26.4 L/kg
Compound: Nc1nc(CC(=O)Nc2ccc(C[C@@H]3CC[C@H]([C@H](O)c4ccccc4)N3)cc2)cs1
inhibition at 30 µM [17]: 26%
Activity [19]: Non-toxic
IC50 [20]: 11.2 µM
